Reference: ChEMBL document CHEMBL4602713, “Quantitative Proteomics Reveals Cellular Off-Targets of a DDR1 Inhibitor” (ACS Med Chem Lett, 2020)
The source made the active and inactive calls. The rule behind the calls is not given here.

What was measured:
[1] = molecular target: T1, Epithelial discoidin domain-containing receptor 1 (Homo sapiens, UniProt Q08345); experiment: Inhibition of human GST-tagged DDR1 (440 to 876 residues) expressed in baculovirus expression system using fluorescein-Poly GAT as substrate incubated for 1 to 2 hrs in presence of ATP by TR-FRET assay
T1 sequence (Q08345 whole entry, the tested form may be a part): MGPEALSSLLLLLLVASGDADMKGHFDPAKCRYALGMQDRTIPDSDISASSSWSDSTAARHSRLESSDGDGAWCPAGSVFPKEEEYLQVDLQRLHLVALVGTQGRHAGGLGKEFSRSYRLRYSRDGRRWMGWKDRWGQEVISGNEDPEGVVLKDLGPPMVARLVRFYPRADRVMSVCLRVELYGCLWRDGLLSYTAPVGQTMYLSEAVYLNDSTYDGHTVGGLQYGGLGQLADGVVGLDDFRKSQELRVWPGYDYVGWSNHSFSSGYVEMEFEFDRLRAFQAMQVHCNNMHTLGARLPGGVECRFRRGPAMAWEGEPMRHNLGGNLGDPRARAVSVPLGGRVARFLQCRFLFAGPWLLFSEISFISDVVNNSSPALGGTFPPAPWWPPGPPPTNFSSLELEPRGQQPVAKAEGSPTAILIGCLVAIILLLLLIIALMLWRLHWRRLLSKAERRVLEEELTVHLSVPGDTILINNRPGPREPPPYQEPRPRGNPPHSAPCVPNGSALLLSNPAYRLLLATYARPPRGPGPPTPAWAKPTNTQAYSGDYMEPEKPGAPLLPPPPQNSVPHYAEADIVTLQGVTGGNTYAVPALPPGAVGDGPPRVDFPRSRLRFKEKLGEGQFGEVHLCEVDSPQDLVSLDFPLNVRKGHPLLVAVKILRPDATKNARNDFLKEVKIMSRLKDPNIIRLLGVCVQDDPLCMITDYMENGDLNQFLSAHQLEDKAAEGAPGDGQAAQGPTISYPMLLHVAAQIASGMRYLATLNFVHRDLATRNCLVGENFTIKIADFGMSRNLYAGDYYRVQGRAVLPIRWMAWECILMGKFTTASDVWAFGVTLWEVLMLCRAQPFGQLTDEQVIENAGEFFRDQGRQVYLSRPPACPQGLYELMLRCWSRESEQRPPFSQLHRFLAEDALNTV

[2] = Drug localization in cellular membrane of human H1299 cells conjugated with TAMRA-N3 incubated for 2 to 6 hrs followed by compound washout twice with PBS buffer to remove excess compound and further irradiated with UV-light for 20 mins by Hoechst staining based confocal microscopy; type: ADME, cell membranes; settings: nci-h1299
Summary of the method: (§1)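 H1299 cells were incubated with the probe, with or without excess parent inhibitor, then UV cross-linked. Cells were fixed, permeabilised, clicked to TAMRA-N3 and imaged by confocal microscopy with nuclear staining and DIC. Negative control samples were included.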

Cathepsin D [3] = molecular target: T2, Cathepsin D (Homo sapiens, UniProt P07339); experiment: Binding affinity to cathepsin D in human […] cells assessed as protein labeling at 0.5 to 1 uM pretreated with lysosomal neutralizing agent ammonium chloride for 30 mins followed by compound treatment by pull down based Western blot analysis; type: ADME, cell-based
T2 sequence (P07339 65-162 limits assumed): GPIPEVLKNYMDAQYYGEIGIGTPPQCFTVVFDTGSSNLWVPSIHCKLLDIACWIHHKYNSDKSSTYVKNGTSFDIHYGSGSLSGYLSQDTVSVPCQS
T2 sequence (P07339 169-412 limits assumed): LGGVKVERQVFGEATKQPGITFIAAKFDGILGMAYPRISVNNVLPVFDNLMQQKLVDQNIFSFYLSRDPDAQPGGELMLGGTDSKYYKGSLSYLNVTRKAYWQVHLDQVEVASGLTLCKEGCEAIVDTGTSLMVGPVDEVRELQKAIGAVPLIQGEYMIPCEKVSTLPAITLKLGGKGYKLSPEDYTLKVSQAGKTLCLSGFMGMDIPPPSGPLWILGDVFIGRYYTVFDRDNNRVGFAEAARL
Summary of the method: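 Live H1299 cells were first treated with 10 mM ammonium chloride for 30 min to neutralise lysosomes. Probe labelling followed, with pull-down and Western blot for CTSD.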

[4] = molecular target: T1, Epithelial discoidin domain-containing receptor 1; experiment: Binding affinity to DDR1 in TAMRA-N3 conjugated human […] cell lysate assessed as labeling band formation at 1 to 2 uM incubated for 1 to 3 hrs followed irradiation with UV-light at 365 nm for 20 mins by gel fluorescence scanning analysis
Summary of the method: (§2)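 Live H1299 cells or H1299 lysate were incubated with the photoaffinity probe for 1–3 h, then irradiated at 365 nm for 20 min. Labelled proteins were clicked to TAMRA-N3, separated by SDS-PAGE and detected by in-gel fluorescence scanning.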

[5] = Drug localization in cytoplasm of human H1299 cells conjugated with TAMRA-N3 incubated for 2 to 6 hrs followed by compound washout twice with PBS buffer to remove excess compound and further irradiated with UV-light for 20 mins by Hoechst staining based confocal microscopy; type: ADME, subcellular; settings: nci-h1299; summary of the method: as §1
Cathepsin D [6] = molecular target: T2, Cathepsin D; experiment: Binding affinity to cathepsin D in SILAC labeled human H1299 cells assessed as labeling of heavy chain incubated for 3 hrs in presence of excess parent compound followed by compound washout twice with PBS buffer to remove excess compound and further irradiated with UV-light at 365 nm for 20 mins by LC-MS/MS analysis; type: ADME, cell-based; design: dose or concentration left out as unconfirmed; settings: nci-h1299, 3 h
Summary of the method: (§3)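 SILAC-labelled H1299 cells were treated with the photoaffinity probe for 2–4 h and then UV-irradiated. Labelled proteomes were clicked to biotin-N3, enriched, digested and analysed by LC-MS/MS. Controls (excess parent inhibitor or DMSO) were run in parallel. Biological triplicates were performed, and hits were filtered by SILAC ratios.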

Cathepsin D [7] = molecular target: T2, Cathepsin D; experiment: (§4) Binding affinity to cathepsin D in TAMRA-N3 conjugated human […] cells assessed as fluorescence band formation with molecular weight of 30 kDa at 1 to 2 uM incubated for 2 hrs followed by compound washout to remove excess compound and further irradiated with UV-light at 365 nm for 20 mins by pull down assay; type: ADME
Summary of the method: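 Live H1299 cells were labelled with the photoaffinity probe and UV cross-linked. Labelled proteins were pulled down and detected by Western blot; CTSD was probed with an anti-CTSD antibody. The heavy chain of mature CTSD runs at ~33 kDa.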

Protein GPR107 = Protein GPR107 (Homo sapiens, UniProt Q5VW38); experiment: Binding affinity to GPR107 in SILAC labeled human H1299 cells incubated for 3 hrs followed by compound washout twice with PBS buffer to remove excess compound and further irradiated with UV-light at 365 nm for 20 mins by LC-MS/MS analysis; type: ADME, cell-based; design: dose or concentration left out as unconfirmed; settings: nci-h1299, 3 h; summary of the method: as §3
Sequence of Protein GPR107 (Q5VW38 whole entry): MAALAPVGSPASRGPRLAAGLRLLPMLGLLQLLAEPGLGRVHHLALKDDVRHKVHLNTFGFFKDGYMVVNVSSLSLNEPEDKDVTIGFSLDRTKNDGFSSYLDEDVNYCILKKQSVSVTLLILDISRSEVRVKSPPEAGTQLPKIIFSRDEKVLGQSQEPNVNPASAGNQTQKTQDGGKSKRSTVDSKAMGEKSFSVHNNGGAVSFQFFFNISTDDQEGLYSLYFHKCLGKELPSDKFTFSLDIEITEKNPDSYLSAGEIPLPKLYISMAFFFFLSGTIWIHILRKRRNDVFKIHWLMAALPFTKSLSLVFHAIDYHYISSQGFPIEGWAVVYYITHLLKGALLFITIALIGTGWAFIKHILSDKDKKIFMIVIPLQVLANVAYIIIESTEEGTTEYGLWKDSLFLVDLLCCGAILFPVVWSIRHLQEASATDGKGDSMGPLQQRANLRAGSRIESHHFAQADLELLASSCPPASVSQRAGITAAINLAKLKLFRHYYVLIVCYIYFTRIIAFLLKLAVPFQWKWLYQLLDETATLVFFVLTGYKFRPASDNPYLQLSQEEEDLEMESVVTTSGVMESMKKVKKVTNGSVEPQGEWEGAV

Cathepsin D [8] = molecular target: T2, Cathepsin D; experiment: Binding affinity to cathepsin D in SILAC labeled human H1299 cells incubated for 3 hrs followed by compound washout twice with PBS buffer to remove excess compound and further irradiated with UV-light at 365 nm for 20 mins by LC-MS/MS analysis; type: cell-based; design: dose or concentration left out as unconfirmed; settings: nci-h1299, 3 h; summary of the method: as §3
[9] = molecular target: T1, Epithelial discoidin domain-containing receptor 1; experiment: Binding affinity to DDR1 in TAMRA-N3 conjugated human […] cells assessed as labeling band formation at 1 to 2 uM incubated for 1 to 3 hrs followed irradiation with UV-light at 365 nm for 20 mins by gel fluorescence scanning analysis; summary of the method: as §2
[10] = molecular target: T3, Catechol O-methyltransferase (Homo sapiens, UniProt P21964); experiment: Binding affinity to COMT in SILAC labeled human H1299 cells incubated for 3 hrs followed by compound washout twice with PBS buffer to remove excess compound and further irradiated with UV-light at 365 nm for 20 mins by LC-MS/MS analysis; type: ADME, cell-based; design: dose or concentration left out as unconfirmed; settings: nci-h1299, 3 h; summary of the method: as §3
T3 sequence (P21964 whole entry): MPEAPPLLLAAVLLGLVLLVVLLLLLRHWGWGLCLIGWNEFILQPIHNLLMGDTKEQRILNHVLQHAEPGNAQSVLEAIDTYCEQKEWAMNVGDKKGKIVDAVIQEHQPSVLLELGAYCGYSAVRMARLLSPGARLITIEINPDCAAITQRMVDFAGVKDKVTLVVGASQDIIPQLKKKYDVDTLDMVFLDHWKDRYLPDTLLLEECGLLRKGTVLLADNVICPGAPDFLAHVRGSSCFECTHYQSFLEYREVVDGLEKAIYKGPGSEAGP

[11] = molecular target: T1, Epithelial discoidin domain-containing receptor 1; experiment: as §4, with “DDR1” for “cathepsin D”, “110” for “30”
MCF7 = experiment: Antiproliferative activity against human MCF7 cells overexpressing cathepsin D assessed as growth inhibition
SK-BR-3 = experiment: Antiproliferative activity against human SKBR3 cells overexpressing cathepsin D assessed as growth inhibition
Cathepsin D [12] = molecular target: T2, Cathepsin D; experiment: Inhibition of cathepsin D (unknown origin) at 50 to 200 uM
Cathepsin D [13] = molecular target: T2, Cathepsin D; experiment: Binding affinity to cathepsin D in human H1299 cells assessed as increase in thermal stability of heavy chain at 10 uM incubated for 2 hrs followed by compound washout twice with PBS buffer to remove excess compound and further heated at 95 degree C for 10 mins by CETSA; type: ADME, cell-based; settings: nci-h1299, 2 h
Summary of the method: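 For the cellular thermal shift assay, live H1299 cells were treated with compound or DMSO. The thermal stability of the mature CTSD heavy chain was then compared between the two.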

MDA-MB-231 = experiment: Antiproliferative activity against human MDA-MB-231 cells overexpressing cathepsin D assessed as growth inhibition
[14] = Drug distribution in human H1299 cells cytosol incubated for 4 hrs followed cellular conjugation with tetrazine-TAMRA immunofluorescence microscopy; type: ADME, subcellular, NCI-H1299
Summary of the method: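 Live H1299 cells were incubated with the TCO-bearing probe for 4 h, fixed, permeabilised and conjugated with tetrazine-TAMRA. After washing with fresh medium, cells were imaged by microscopy alongside anti-DDR1 immunofluorescence staining.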

Row | IC50 [1] [nM] | Drug uptake [2] | Activity (Cathepsin D [3]) | Activity [4] | Drug uptake [5] | Activity (Cathepsin D [6]) | Activity (Cathepsin D [7]) | Activity (Protein GPR107) | Activity (Cathepsin D [8]) | Activity [9] | Activity [10] | Activity [11] | IC50 (MCF7) [µM] | IC50 (SK-BR-3) [µM] | inhibition (INH) (Cathepsin D [12]) | Activity (Cathepsin D [13]) | IC50 (MDA-MB-231) [µM] | Drug uptake [14] | Compound
1 | 259 | Active | Not Active | Active | Active | Active | Active | Active | Active | Active | Active | Active | – | – | – | – | – | – | C#CCCC1(CC(=O)N2CCN(Cc3cc(NC(=O)c4ccc5c(c4)CN(c4cncnc4)CC5C)cc(C(F)(F)F)c3)CC2)N=N1 (stereo unspecified)
2 | – | – | – | – | – | – | – | – | – | – | – | – | 3.38 | 6.62 | Active | Active | 6.99 | – | CC1CN(c2cncnc2)Cc2cc(C(=O)Nc3cc(CN4CCN(C)CC4)cc(C(F)(F)F)c3)ccc21 (stereo unspecified)
3 | 397 | – | – | – | – | – | – | – | – | – | – | – | – | – | – | – | – | Active | CC1CN(c2cncnc2)Cc2cc(C(=O)Nc3cc(CN4CCN(CCC(=O)NCCCNC(=O)OC5CC/C=C/CCC5)CC4)cc(C(F)(F)F)c3)ccc21 (stereo unspecified)
4 | 577 | Active | – | Active | Active | – | Active | – | – | Active | – | Active | – | – | – | – | – | – | C#CCCC1(CCN2CCN(Cc3cc(NC(=O)c4ccc5c(c4)CN(c4cncnc4)CC5C)cc(C(F)(F)F)c3)CC2)N=N1 (stereo unspecified)
